Measurements: ChEMBL document CHEMBL1240523, “Small-molecule inhibitors of NADPH oxidase 4” (J Med Chem, 2010)

Key:
Format in all cases: cell-based
[1] = molecular target: T1, NADPH oxidase 4 (Homo sapiens, UniProt Q9NPH5); experiment: Inhibition of NOX4 expressed in HEK293 FS cells assessed as H2O2 production by H2O2/Tyr/LPO assay
T1 sequence (Q9NPH5 whole entry): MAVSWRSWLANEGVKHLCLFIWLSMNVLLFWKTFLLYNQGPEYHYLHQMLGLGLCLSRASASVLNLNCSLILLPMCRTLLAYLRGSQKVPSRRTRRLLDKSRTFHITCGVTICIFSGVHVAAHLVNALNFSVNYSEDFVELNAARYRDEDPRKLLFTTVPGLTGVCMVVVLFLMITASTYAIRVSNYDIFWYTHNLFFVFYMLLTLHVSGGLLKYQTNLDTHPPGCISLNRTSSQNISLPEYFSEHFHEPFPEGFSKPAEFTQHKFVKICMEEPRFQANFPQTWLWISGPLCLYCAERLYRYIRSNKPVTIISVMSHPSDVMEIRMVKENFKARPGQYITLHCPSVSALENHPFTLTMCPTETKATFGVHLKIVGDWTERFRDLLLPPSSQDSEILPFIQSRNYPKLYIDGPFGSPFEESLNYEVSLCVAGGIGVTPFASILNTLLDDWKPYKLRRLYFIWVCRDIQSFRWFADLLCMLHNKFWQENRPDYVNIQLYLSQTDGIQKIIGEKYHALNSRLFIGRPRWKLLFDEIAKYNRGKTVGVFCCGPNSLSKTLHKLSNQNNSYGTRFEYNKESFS
Procedure, shortened: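 Cell-based H2O2/Tyr/LPO assay in free-style HEK 293 F cells transfected to overexpress constitutively H2O2-producing NOX4. NOX4-generated H2O2 drives LPO conversion of L-tyrosine to fluorescent o,o'-dityrosine, read on a spectrofluorometric plate reader. IC50 estimated from an eight-point curve, 1/2 dilution series from 10 to 0.078 μM.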

[2] = molecular target: T2, NADPH oxidase 4 (Homo sapiens) (UniProt Q9NPH5); experiment: Inhibition of NOX4 expressed in HEK293 FS cells at 10 uM assessed as H2O2 production by H2O2/Tyr/LPO assay
T2 sequence (whole entry): T1 sequence (Q9NPH5 whole entry)
Procedure, shortened: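 Primary screen at 10 μM in the H2O2/Tyr/LPO cellular assay. HEK 293 FS cells overexpress NOX4. The LPO enzyme forms fluorescent o,o'-dityrosine from L-tyrosine and H2O2, detected by spectrofluorometric plate reader. Inhibition expressed relative to DPI.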

[3] = molecular target: T2, NADPH oxidase 4 (Homo sapiens); experiment: Inhibition of NOX4 expressed in HEK293 FS cells at 10 uM assessed as H2O2 production by H2O2/Tyr/LPO assay substituted with 3 uM H2O2; conditions: values are per cent of control
Procedure, shortened: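 Redox-activity counter-screen: transfected cells replaced by 3 μM H2O2 in the H2O2/Tyr/LPO read-out (LPO plus L-tyrosine giving fluorescent dityrosine). Compounds at 10 μM final, to detect breakdown of H2O2 independent of NOX4.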

[4] = Cytotoxicity against human free style HEK293 cells after 72 hrs; conditions: FreeStyle HEK293 cells
Procedure, shortened: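 Luminescent cell viability kit read-out; cells exposed to 10 μM compound for 72 h. Values expressed as percentage of live cells.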

For `COc1cc(CCNC(=O)C(=O)Nc2cccc(N)c2)ccc1O`, which IC50 [1] is on record?
The IC50 was 1300 nM.

And the inhibition [2]?
The inhibition was 104%.

And the % inhibition of H2O2 signal (cell-free redox counter-screen) [3]?
Its % inhibition of H2O2 signal (cell-free redox counter-screen) is -3.3%.

What about the cytotoxicity at 72 h [4] of the same molecule?
Its cytotoxicity at 72 h is 82.4%.

What does the source list for `O=C1Nc2ccc([N+](=O)[O-])cc2/C1=C/c1ccc(O)c(O)c1`?
IC50 [1]: 1130 nM; inhibition [2]: 102%; % inhibition of H2O2 signal (cell-free redox counter-screen) [3]: 0.39%; cytotoxicity at 72 h [4]: 123%

For `O=c1c2cc(O)c(O)cc2c2cc(O)c(O)cc2n1Cc1ccccc1S(=O)(=O)c1ccccc1`, which IC50 [1] is on record?
The IC50 was 1580 nM.

What about the inhibition [2] of the same molecule?
The inhibition was 95%.

And the % inhibition of H2O2 signal (cell-free redox counter-screen) [3]?
Its % inhibition of H2O2 signal (cell-free redox counter-screen) is -1.05%.

What about the cytotoxicity at 72 h [4] of the same molecule?
Its cytotoxicity at 72 h is 113%.

For `O=C(O)c1cc(NCc2cc(O)ccc2O)ccc1O` [LAVENDUSTIN C], which IC50 [1] is on record?
Its IC50 is 1340 nM.

And the inhibition [2]?
Its inhibition is 82%.

And the % inhibition of H2O2 signal (cell-free redox counter-screen) [3]?
Its % inhibition of H2O2 signal (cell-free redox counter-screen) is 72.4%.

And the cytotoxicity at 72 h [4]?
The cytotoxicity at 72 h was 88.7%.

What does the source list for `COc1cc(O)c2c(=O)c(OC)c(-c3ccc(O)c(O)c3)oc2c1`?
IC50 [1]: 1020 nM; inhibition [2]: 88%

Which IC50 [1] does the source give for `C=CCN(CC=C)C(=S)N=C1C(=O)Nc2cc(C)c(O)c(C)c21` here?
Its IC50 is 1000 nM.

What about the cytotoxicity at 72 h [4] of the same molecule?
Its cytotoxicity at 72 h is 97.8%.

Which results are given for `O=C(NCCc1ccc(O)c(O)c1)C(=O)Nc1cccc([N+](=O)[O-])c1`?
IC50 [1]: 1640 nM; inhibition [2]: 104%; % inhibition of H2O2 signal (cell-free redox counter-screen) [3]: -3.5%; cytotoxicity at 72 h [4]: 74.9%

With `CC(C)c1cc(/C=C2\C(=O)Nc3ccccc32)cc(C(C)C)c1O` as the molecule, how does the IC50 [1] read?
Its IC50 is 630 nM.

What about the inhibition [2] of the same molecule?
The inhibition was 102%.

What about the % inhibition of H2O2 signal (cell-free redox counter-screen) [3] of the same molecule?
The % inhibition of H2O2 signal (cell-free redox counter-screen) was -0.88%.

And the cytotoxicity at 72 h [4]?
The cytotoxicity at 72 h was 18.7%.

What does the source list for `Nc1ccc(Nc2ncnc3c2sc2ccc(N)cc23)cc1`?
IC50 [1]: 1070 nM; inhibition [2]: 101%; % inhibition of H2O2 signal (cell-free redox counter-screen) [3]: -2.78%; cytotoxicity at 72 h [4]: 60.5%

For `O=c1cc(-c2ccc(O)c(O)c2)oc2cc(O)cc(O)c12` [LUTEOLIN], which IC50 [1] is on record?
The IC50 was 850 nM.

What about the inhibition [2] of the same molecule?
The inhibition was 106%.

What about the cytotoxicity at 72 h [4] of the same molecule?
The cytotoxicity at 72 h was 110%.

With `COC(=O)c1cc(NCc2ccccc2O)ccc1O` as the molecule, how does the IC50 [1] read?
Its IC50 is 1270 nM.

What about the inhibition [2] of the same molecule?
Its inhibition is 91%.

What about the % inhibition of H2O2 signal (cell-free redox counter-screen) [3] of the same molecule?
Its % inhibition of H2O2 signal (cell-free redox counter-screen) is 3.83%.

What about the cytotoxicity at 72 h [4] of the same molecule?
The cytotoxicity at 72 h was 106%.

With `O=C(N/N=C/c1ccc(O)c(O)c1)C(=O)N/N=C/c1ccc(O)c(O)c1` as the molecule, how does the IC50 [1] read?
The IC50 was 1160 nM.

What about the inhibition [2] of the same molecule?
Its inhibition is 105%.

What about the % inhibition of H2O2 signal (cell-free redox counter-screen) [3] of the same molecule?
Its % inhibition of H2O2 signal (cell-free redox counter-screen) is 7.6%.

And the cytotoxicity at 72 h [4]?
Its cytotoxicity at 72 h is 99.5%.

Which IC50 [1] does the source give for `O=c1c2cc(O)c(O)cc2c2cc(O)c(O)cc2n1Cc1cc([N+](=O)[O-])ccc1O` here?
The IC50 was 170 nM.

And the inhibition [2]?
Its inhibition is 104%.

And the % inhibition of H2O2 signal (cell-free redox counter-screen) [3]?
The % inhibition of H2O2 signal (cell-free redox counter-screen) was -4.8%.

What about the cytotoxicity at 72 h [4] of the same molecule?
Its cytotoxicity at 72 h is 90.6%.

Which IC50 [1] does the source give for `O=c1c(O)c(-c2ccc(O)cc2)oc2cc(O)cc(O)c12` [KAEMPFEROL] here?
The IC50 was 1200 nM.

What about the inhibition [2] of the same molecule?
Its inhibition is 105%.

And the % inhibition of H2O2 signal (cell-free redox counter-screen) [3]?
The % inhibition of H2O2 signal (cell-free redox counter-screen) was 2.09%.

And the cytotoxicity at 72 h [4]?
Its cytotoxicity at 72 h is 119%.

For `COc1cc(/C=C2\C(=O)Nc3ccc(NC(C)=O)cc32)ccc1O`, which IC50 [1] is on record?
The IC50 was 1400 nM.

What about the inhibition [2] of the same molecule?
The inhibition was 104%.

And the % inhibition of H2O2 signal (cell-free redox counter-screen) [3]?
Its % inhibition of H2O2 signal (cell-free redox counter-screen) is -5.16%.

And the cytotoxicity at 72 h [4]?
Its cytotoxicity at 72 h is 112%.

Which results are given for `O=c1cc(-c2ccc(O)cc2)oc2cc(O)cc(O)c12` [APIGENIN]?
IC50 [1]: 1130 nM; inhibition [2]: 105%; % inhibition of H2O2 signal (cell-free redox counter-screen) [3]: -1.2%; cytotoxicity at 72 h [4]: 108%

What does the source list for `O=c1c(O[C@H]2O[C@H](CO)[C@@H](O)[C@H](O)[C@H]2O)c(-c2ccc(O)c(O)c2)oc2cc(O)cc(O)c12` [MIQUELIANIN]?
inhibition [2]: 105%; % inhibition of H2O2 signal (cell-free redox counter-screen) [3]: -1.86%

With `N#Cc1ccccc1Cn1c(=O)c2cc(O)c(O)cc2c2cc(O)c(O)cc21` as the molecule, how does the IC50 [1] read?
The IC50 was 590 nM.

And the inhibition [2]?
The inhibition was 97%.

And the % inhibition of H2O2 signal (cell-free redox counter-screen) [3]?
The % inhibition of H2O2 signal (cell-free redox counter-screen) was 4.8%.

And the cytotoxicity at 72 h [4]?
Its cytotoxicity at 72 h is 108%.

With `Nc1cccc(Nc2ncnc3c2sc2ccc(N)cc23)c1` as the molecule, how does the IC50 [1] read?
Its IC50 is 240 nM.

And the inhibition [2]?
Its inhibition is 98%.

What about the % inhibition of H2O2 signal (cell-free redox counter-screen) [3] of the same molecule?
Its % inhibition of H2O2 signal (cell-free redox counter-screen) is 17.9%.

And the cytotoxicity at 72 h [4]?
Its cytotoxicity at 72 h is 106%.

For `O=c1c2cc(O)c(O)cc2c2cc(O)c(O)cc2n1Cc1ccc([N+](=O)[O-])cc1`, which IC50 [1] is on record?
Its IC50 is 1580 nM.

What about the inhibition [2] of the same molecule?
The inhibition was 93%.

And the % inhibition of H2O2 signal (cell-free redox counter-screen) [3]?
The % inhibition of H2O2 signal (cell-free redox counter-screen) was -6.11%.

And the cytotoxicity at 72 h [4]?
The cytotoxicity at 72 h was 108%.

Which IC50 [1] does the source give for `O=c1c(O)c(-c2ccc(O)c(O)c2)oc2cc(O)cc(O)c12` [QUERCETIN] here?
The IC50 was 680 nM.

What about the inhibition [2] of the same molecule?
The inhibition was 94%.

What about the cytotoxicity at 72 h [4] of the same molecule?
The cytotoxicity at 72 h was 102%.

Which results are given for `O=c1c2cc(O)c(O)cc2c2cc(O)c(O)cc2n1Cc1cccc([N+](=O)[O-])c1`?
IC50 [1]: 260 nM; inhibition [2]: 101%; % inhibition of H2O2 signal (cell-free redox counter-screen) [3]: -4.9%; cytotoxicity at 72 h [4]: 112%

With `C=CCN(CC=C)C(=S)/N=C1\C(=O)Nc2cc(C)c(O)c(C)c21` as the molecule, how does the inhibition [2] read?
Its inhibition is 100%.

Which IC50 [1] does the source give for `O=C(O)c1cc(NCc2ccccc2O)ccc1O` here?
Its IC50 is 960 nM.

What about the inhibition [2] of the same molecule?
Its inhibition is 89%.

And the % inhibition of H2O2 signal (cell-free redox counter-screen) [3]?
The % inhibition of H2O2 signal (cell-free redox counter-screen) was 5.35%.

What about the cytotoxicity at 72 h [4] of the same molecule?
The cytotoxicity at 72 h was 102%.

What does the source list for `COc1cc(O)cc2oc(-c3ccc(O)c(O)c3)c(O)c(=O)c12`?
IC50 [1]: 740 nM; inhibition [2]: 100%; % inhibition of H2O2 signal (cell-free redox counter-screen) [3]: 3.17%; cytotoxicity at 72 h [4]: 121%

For `O=C(N/N=C/c1cccc(O)c1O)C(=O)N/N=C/c1cccc(O)c1O`, which IC50 [1] is on record?
Its IC50 is 910 nM.

What about the inhibition [2] of the same molecule?
The inhibition was 103%.

And the % inhibition of H2O2 signal (cell-free redox counter-screen) [3]?
The % inhibition of H2O2 signal (cell-free redox counter-screen) was -4.58%.

What about the cytotoxicity at 72 h [4] of the same molecule?
Its cytotoxicity at 72 h is 67.2%.
